{"source": "paper PMC6045486", "about": "(ACS Omega, 2018)", "key": {"Chemical stability [1]": {"experiment": "Chemical stability", "type": "physicochemical", "conditions": "10 μM, phosphate buffer pH 7.4, 1% DMSO, 37 °C, within 1 h"}, "Chemical stability [2]": {"experiment": "Chemical stability", "type": "physicochemical", "conditions": "10 μM, cell culture medium with 10% FBS, 1% DMSO, 37 °C, in 2.5 h"}, "MCF7 cells [3]": {"system": "MCF7 cells", "experiment": "MTT cytotoxicity assay, MCF7", "type": "cell-based, human", "conditions": "read-out: IC50 (half maximal concentration to inhibit proliferation by 50%), 48 h", "method_in_brief": "(§1)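 Cells kept in DMEM with 10% FBS and penicillin/streptomycin at 37 °C in 5% CO2. About 2 × 10^3 cells per well, 12 h attachment, then test compound at 5–100 μM (from DMSO stock; 0.1% DMSO final) for 48 h. MTT absorbance read at 570 nm, with % cytotoxicity relative to the 0.1% DMSO control. Mean ± SEM, n = 3.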"}, "A549 cells": {"system": "A549 cells", "experiment": "MTT cytotoxicity assay, A549", "type": "cell-based, human", "conditions": "read-out: IC50 (half maximal concentration to inhibit proliferation by 50%), 48 h", "method_in_brief": "as §1"}, "CHO cells [4]": {"system": "CHO cells", "experiment": "MTT cytotoxicity assay, CHO", "type": "cell-based, Chinese Hamster", "conditions": "read-out: IC50 (half maximal concentration to inhibit proliferation by 50%), 48 h", "method_in_brief": "as §1"}, "splenic lymphocytes": {"system": "splenic lymphocytes", "experiment": "MTT cytotoxicity assay, splenic lymphocytes", "type": "cell-based, BALB/c mice", "conditions": "read-out: IC50 (half maximal concentration to inhibit proliferation by 50%), 48 h", "method_in_brief": "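Splenic lymphocytes freshly isolated from BALB/c mice and kept in RPMI-1640 with FBS and antibiotics at 37 °C in 5% CO2. About 2 × 10^3 cells per well, 12 h, then test compound at 5–100 μM (0.1% DMSO final) for 48 h. MTT absorbance read at 570 nm, with % cytotoxicity relative to the DMSO control. Mean ± SEM, n = 3.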"}, "MCF7 cells [5]": {"system": "MCF7 cells", "experiment": "Intracellular redox state: ratio of GSH and GSSG in MCF7 cells", "type": "cell-based, human", "conditions": "MCF7, 25 μM, 48 h", "method_in_brief": "(§2)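 MCF7 cells were grown in DMEM with 10% FBS at 37 °C and 5% CO2, then exposed to 25 μM test compound (0.1% DMSO) for 48 h. Lysates were made in CelLytic M with protease inhibitor cocktail. About 100 μg protein was used for GSH, GSSG, GPx, GST and GR determinations, with protein measured by Bradford. Mean ± SEM, n = 3, versus DMSO control.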"}, "[6]": {"system": "glutathione peroxidase (GPx)", "experiment": "GPx activity level in MCF7 cells", "type": "cell-based, human", "conditions": "MCF7, 25 μM, 48 h", "method_in_brief": "as §2"}, "[7]": {"system": "glutathione S-transferase (GST)", "experiment": "GST activity level in MCF7 cells", "type": "cell-based, human", "conditions": "MCF7, 25 μM, 48 h", "method_in_brief": "as §2"}, "[8]": {"system": "γ-glutamyl-cysteine ligase (γ-GCL)", "experiment": "mRNA expression of γ-GCL by RT-PCR in MCF7 cells", "type": "cell-based, human", "conditions": "MCF7, 25 μM, 48 h", "method_in_brief": "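MCF7 cells were exposed to 25 μM test compound for 48 h. Total RNA was extracted with TRI reagent, and about 2 μg was reverse-transcribed. SYBR Green real-time PCR used γ-GCL-specific primers. CT values were normalised to β-actin and expression expressed relative to control. Mean ± SEM, n = 3.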"}, "[9]": {"target": "T1, thioredoxin reductase (TrxR) (Homo sapiens, UniProt Q16881)", "T1 sequence (Q16881 151-649 limits assumed)": "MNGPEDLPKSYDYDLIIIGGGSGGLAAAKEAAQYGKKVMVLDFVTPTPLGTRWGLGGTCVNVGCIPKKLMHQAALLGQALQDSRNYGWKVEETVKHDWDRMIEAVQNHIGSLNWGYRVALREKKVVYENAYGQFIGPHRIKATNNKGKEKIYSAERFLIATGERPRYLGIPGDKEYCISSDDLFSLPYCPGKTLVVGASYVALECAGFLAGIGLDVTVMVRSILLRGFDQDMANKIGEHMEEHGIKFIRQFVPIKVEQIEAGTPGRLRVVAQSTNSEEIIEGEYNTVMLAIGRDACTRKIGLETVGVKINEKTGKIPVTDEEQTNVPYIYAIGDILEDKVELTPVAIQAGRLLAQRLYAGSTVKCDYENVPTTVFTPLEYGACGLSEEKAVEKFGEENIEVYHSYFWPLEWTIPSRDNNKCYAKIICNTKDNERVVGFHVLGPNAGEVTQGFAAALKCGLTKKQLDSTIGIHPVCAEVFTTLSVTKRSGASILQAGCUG", "experiment": "TrxR activity level in MCF7 cells", "type": "cell-based", "conditions": "MCF7, 25 μM, 48 h", "method_in_brief": "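MCF7 lysates were prepared in CelLytic M with protease inhibitors after 48 h exposure to 25 μM test compound (0.1% DMSO). Thioredoxin reductase activity in about 100 μg protein was measured with a commercial kit; protein was measured by Bradford. Mean ± SEM, n = 3, versus DMSO control.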"}, "rat liver TrxR": {"target": "T2, rat liver TrxR (Rattus norvegicus, UniProt O89049)", "T2 sequence (O89049 1-499)": "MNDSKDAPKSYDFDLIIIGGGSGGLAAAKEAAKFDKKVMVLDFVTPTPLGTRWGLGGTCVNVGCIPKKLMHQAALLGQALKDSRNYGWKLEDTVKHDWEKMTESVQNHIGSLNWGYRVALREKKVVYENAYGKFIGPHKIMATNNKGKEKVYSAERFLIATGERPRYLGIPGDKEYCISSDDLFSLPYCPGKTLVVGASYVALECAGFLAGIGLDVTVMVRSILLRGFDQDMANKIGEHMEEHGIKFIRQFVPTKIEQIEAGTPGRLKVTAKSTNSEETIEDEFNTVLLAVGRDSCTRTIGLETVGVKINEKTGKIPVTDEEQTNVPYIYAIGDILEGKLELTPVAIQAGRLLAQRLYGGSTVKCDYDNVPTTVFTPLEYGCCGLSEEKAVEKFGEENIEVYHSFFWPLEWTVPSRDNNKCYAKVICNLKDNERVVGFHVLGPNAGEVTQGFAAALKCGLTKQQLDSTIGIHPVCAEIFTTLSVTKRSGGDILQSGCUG", "experiment": "TrxR inhibition assay in cell-free system", "type": "biochemical", "conditions": "for inhibition of TrxR: cell-free, rat liver TrxR", "method_in_brief": "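Rat liver TrxR (50 nM) was preincubated at 37 °C for 30 min with 100 μM NADPH and test compound (5–100 μM) in 50 mM Tris–HCl, 1 mM EDTA, pH 7.4 (4% DMSO final). DTNB was then added and TNB formation followed at A412 for 5 min, against a no-enzyme blank and a compound blank. Activity is given as % of control. For reversibility, NADPH was varied 10–100 μM with compound fixed at 50 μM (Lineweaver–Burk).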"}, "cells": {"system": "cells", "experiment": "Toxicity in cells", "type": "cell-based", "conditions": "up to a concentration of 10 μM", "method_in_brief": "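Cells were seeded at about 2 × 10³ per well and allowed to attach for 12 h. Lines were CHO, A549 and MCF7 in DMEM with 10% FBS, or fresh BALB/c mouse splenic lymphocytes in RPMI-1640. Cells were then exposed to test compound (5–100 μM, 0.1% DMSO) for 48 h. MTT was read at 570 nm, with % cytotoxicity taken versus control. Mean ± SEM, n = 3.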"}, "CHO cells [10]": {"system": "CHO cells", "experiment": "Radiation-induced micronuclei assay and NDI in CHO cells", "type": "cell-based, Chinese Hamster", "conditions": "4 Gy; for reduction in radiation-induced micronuclei formation: pretreatment 2 h, 18 h postirradiation", "method_in_brief": "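CHO cells were pretreated with test compound (2.5–10 μM; 10 μM for NDI) for 2 h, washed with PBS and placed in serum-free medium. They were given 4 Gy ⁶⁰Co γ-rays at 1 Gy/min, then returned to 10% FBS. Cytochalasin B (4 μg/mL) was present for 18 h, and cells were stained with acridine orange. Micronuclei were scored in 500 binucleated cells. NDI was calculated from counts of mono- to tetranucleated cells among ≥500 viable cells.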"}, "CHO cells [11]": {"system": "CHO cells", "experiment": "Single-cell alkaline gel electrophoresis", "type": "cell-based, Chinese Hamster", "conditions": "10 μM for 2 h, 4 Gy, 0 to 60 min", "method_in_brief": "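CHO cells pretreated with 10 μM test compound for 2 h were washed, then irradiated at 4 Gy (⁶⁰Co, 1 Gy/min) in serum-free medium, with 10% FBS re-added afterwards. At 0, 30 and 60 min, about 15 000 cells in 0.8% low-melting agarose were lysed, electrophoresed under alkaline conditions and stained with SYBR Green II. Tail length and olive tail moment were measured in about 50 cells per slide. Mean ± SEM, n = 3.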"}, "CHO cells [12]": {"system": "CHO cells", "experiment": "Radiation-induced intracellular ROS level", "type": "cell-based, Chinese Hamster", "conditions": "10 μM for 2 h, 2 Gy, 30 min postirradiation", "method_in_brief": "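CHO cells were pretreated with 10 μM test compound for 2 h and then γ-irradiated. At 30 min postirradiation, 1 × 10⁴ cells were loaded with DCFDA (5 μM) for 30 min at 37 °C. DCF fluorescence was read on a plate reader (excitation 488 nm, emission 530 nm).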"}}, "data": [{"substance": "Hispolon [HS]", "values": [{"measurement": "degraded in phosphate buffer", "setting": "Chemical stability [1]", "value": 65, "unit": "%"}, {"measurement": "degraded in culture medium (10% FBS)", "setting": "Chemical stability [2]", "value": "~30", "unit": "%"}, {"measurement": "IC50", "setting": "MCF7 cells [3]", "value": 42, "unit": "µM"}, {"measurement": "IC50", "setting": "A549 cells", "value": 68, "unit": "µM"}, {"measurement": "IC50", "setting": "CHO cells [4]", "value": "> 100", "unit": "µM"}, {"measurement": "IC50", "setting": "splenic lymphocytes", "value": "> 100", "unit": "µM"}, {"measurement": "increase in GSH/GSSG", "setting": "MCF7 cells [5]", "value": "did not cause any significant change"}, {"measurement": "inhibition of GPx activity", "setting": "[6]", "value": "did not cause any significant change"}, {"measurement": "inhibition of GST activity", "setting": "[7]", "value": "did not cause any significant change"}, {"measurement": "mRNA expression of γ-GCL compared to control cells", "setting": "[8]", "value": "marginal increase"}, {"measurement": "percent inhibition in TrxR activity", "setting": "[9]", "value": 58, "unit": "%"}, {"measurement": "nature of TrxR inhibition", "setting": "rat liver TrxR; NADPH competition experiment, Lineweaver–Burk", "value": "reversible inhibition"}, {"measurement": "inhibition of TrxR", "setting": "rat liver TrxR; 100 μM", "value": "85–95%"}, {"measurement": "inhibition of TrxR", "setting": "rat liver TrxR; up to a concentration of 50 μM", "value": "15–25%"}, {"measurement": "Vmax", "setting": "rat liver TrxR; compound 50 μM, NADPH 10–100 μM, unaffected versus control reaction", "value": 1, "unit": "nmol/min"}, {"measurement": "toxicity in cells", "setting": "cells", "value": "< 10", "unit": "%"}, {"measurement": "Nuclear division index (NDI) compared to radiation control", "setting": "CHO cells [10]; 10 μM for 2 h", "value": "did not affect this much"}, {"measurement": "reduction in radiation-induced micronuclei formation", "setting": "CHO cells [10]; 7.5 μM", "value": 20, "unit": "%"}, {"measurement": "reduction in radiation-induced micronuclei formation", "setting": "CHO cells [10]; 10 μM", "value": 22, "unit": "%"}, {"measurement": "reduction in radiation-induced micronuclei formation", "setting": "CHO cells [10]; up to 5 μM", "value": "did not affect"}, {"measurement": "DNA damage parameters (TL, OTM) compared to radiation control", "setting": "CHO cells [11]", "value": "significant decrease"}, {"measurement": "reduction in the ROS level compared to radiation control", "setting": "CHO cells [12]", "value": 40, "unit": "%"}]}]}
